Assay results as given in ChEMBL document CHEMBL3352165 (Eur J Med Chem, 2014).
pIC50: −log10 of the molar value. Active and inactive are the calls of the source. The rule behind the calls is not given here.

Assays:
[1] = system: MDA-MB-231; test: cells; details: Homo sapiens, MDA-MB-231, 72 h
[2] = biological target: Mast/stem cell growth factor receptor Kit (Homo sapiens, UniProt P10721); test: Inhibition of c-KIT phosphorylation (unknown origin) expressed in human NCI-H526 cells at 0.001 to 1 uM incubated for 2 hrs by Western blot method; assay type: cell-based
Chain of Mast/stem cell growth factor receptor Kit (P10721 whole entry): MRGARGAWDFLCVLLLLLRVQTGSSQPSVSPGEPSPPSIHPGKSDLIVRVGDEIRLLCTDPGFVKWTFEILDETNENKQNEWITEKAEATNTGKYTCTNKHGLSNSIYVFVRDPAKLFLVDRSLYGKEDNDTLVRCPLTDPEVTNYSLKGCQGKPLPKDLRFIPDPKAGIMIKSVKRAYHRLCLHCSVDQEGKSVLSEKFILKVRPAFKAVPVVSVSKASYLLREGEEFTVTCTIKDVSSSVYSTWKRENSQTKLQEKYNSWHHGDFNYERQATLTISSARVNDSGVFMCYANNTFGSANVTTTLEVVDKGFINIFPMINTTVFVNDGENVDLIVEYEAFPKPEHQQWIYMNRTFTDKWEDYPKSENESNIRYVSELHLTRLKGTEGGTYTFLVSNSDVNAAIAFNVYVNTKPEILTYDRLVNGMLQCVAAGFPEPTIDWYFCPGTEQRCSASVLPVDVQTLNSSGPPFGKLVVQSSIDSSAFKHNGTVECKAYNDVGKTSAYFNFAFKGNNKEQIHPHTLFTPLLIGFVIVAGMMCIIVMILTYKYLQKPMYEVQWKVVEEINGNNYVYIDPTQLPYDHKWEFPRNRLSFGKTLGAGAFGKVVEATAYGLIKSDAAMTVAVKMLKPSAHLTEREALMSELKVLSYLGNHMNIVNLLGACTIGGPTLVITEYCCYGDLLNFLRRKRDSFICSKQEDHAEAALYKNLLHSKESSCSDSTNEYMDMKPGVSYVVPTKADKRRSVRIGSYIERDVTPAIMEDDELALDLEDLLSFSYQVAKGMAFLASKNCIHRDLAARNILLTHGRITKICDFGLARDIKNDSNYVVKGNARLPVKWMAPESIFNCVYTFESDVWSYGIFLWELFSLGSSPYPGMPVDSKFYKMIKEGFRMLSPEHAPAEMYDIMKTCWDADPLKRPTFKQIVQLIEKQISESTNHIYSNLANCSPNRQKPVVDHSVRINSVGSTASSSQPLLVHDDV
Outline: (§1)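 Cells grown to half-confluence and serum-starved 24 h, then treated 2 h at 0.001, 0.01, 0.1 and 1 µM. Afterwards stimulated at 37 °C with 20 ng/ml SCF-1, PDGF-BB or VEGF as appropriate to the receptor. Phosphorylation assessed by western blot.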

[3] = system: BT-474; test: Induction of apoptosis in human BT474 cells at 0.01 uM incubated for 12 hrs by propidium iodide staining based flow cytometry (reference value: 1%); assay type: functional
[4] = system: BT-474; test: Induction of apoptosis in human BT474 cells at 0.001 uM incubated for 12 hrs by propidium iodide staining based flow cytometry (reference value: 1%); assay type: functional
[5] = biological target: T1, Platelet-derived growth factor receptor beta (Homo sapiens, UniProt P09619); test: Inhibition of PDGFRbeta (unknown origin) by ELISA method
T1 sequence (P09619 whole entry): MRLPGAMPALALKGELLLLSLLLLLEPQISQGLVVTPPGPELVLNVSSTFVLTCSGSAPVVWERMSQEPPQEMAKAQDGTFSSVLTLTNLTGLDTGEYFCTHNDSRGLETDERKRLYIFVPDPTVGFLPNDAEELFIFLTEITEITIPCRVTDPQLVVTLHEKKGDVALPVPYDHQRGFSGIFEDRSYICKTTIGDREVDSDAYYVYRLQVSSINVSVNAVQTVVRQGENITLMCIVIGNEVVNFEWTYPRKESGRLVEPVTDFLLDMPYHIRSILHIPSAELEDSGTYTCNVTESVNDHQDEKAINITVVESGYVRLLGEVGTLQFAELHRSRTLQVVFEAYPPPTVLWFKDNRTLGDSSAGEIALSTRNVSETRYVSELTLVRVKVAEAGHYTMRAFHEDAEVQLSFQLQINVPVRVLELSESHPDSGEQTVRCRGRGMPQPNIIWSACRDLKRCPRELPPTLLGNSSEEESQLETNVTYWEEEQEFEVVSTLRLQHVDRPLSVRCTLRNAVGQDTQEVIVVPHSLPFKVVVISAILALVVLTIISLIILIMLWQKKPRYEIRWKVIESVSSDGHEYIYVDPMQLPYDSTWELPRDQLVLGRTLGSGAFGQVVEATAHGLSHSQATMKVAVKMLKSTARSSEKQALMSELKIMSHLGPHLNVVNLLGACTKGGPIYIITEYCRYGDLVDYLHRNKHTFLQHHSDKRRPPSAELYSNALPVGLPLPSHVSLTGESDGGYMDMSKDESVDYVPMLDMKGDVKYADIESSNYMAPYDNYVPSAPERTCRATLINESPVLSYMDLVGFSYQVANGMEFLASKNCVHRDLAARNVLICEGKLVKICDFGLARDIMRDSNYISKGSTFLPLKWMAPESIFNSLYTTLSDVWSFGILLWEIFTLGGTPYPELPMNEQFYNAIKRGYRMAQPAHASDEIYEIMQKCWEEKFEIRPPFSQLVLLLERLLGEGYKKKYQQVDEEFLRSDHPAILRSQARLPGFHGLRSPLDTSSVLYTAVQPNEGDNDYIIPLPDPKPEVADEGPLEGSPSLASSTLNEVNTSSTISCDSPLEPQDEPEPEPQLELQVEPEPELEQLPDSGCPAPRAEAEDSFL
Outline: (§2)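 Phosphotyrosine ELISA with purified kinase (20 ng) and 5 µM ATP in buffer (50 mM HEPES pH 7.4, 20 mM MgCl2, 0.1 mM MnCl2, 0.2 mM Na3VO4, 1 mM DTT), 1 h at 37 °C, DMSO ≤1%. Detection by PY99 antibody, then HRP anti-mouse IgG with o-phenylenediamine, A490. IC50 by Logit from at least three independent tests.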

[6] = Elimination half life in Beagle dog at 240 mg/kg, po dosed for 14 days by LC/MS/MS method; assay type: ADME, organism-based, Canis lupus familiaris; set-up: dose 240 mg/kg, route oral; details: in vivo, read-out: beta t1/2 (converted)
Outline: (§3)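 Beagle dogs (n = 6) dosed by oral gavage at 240 mg/kg daily for 14 consecutive days. Blood taken predose and at 0.25–24 h on days 1 and 14, plasma stored at −20 °C, analysed by validated LC/MS/MS. Half-life and AUC by model-independent methods; Cmax and MRT read from concentration–time data.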

[7] = biological target: Vascular endothelial growth factor receptor 2 (Homo sapiens, UniProt P35968); test: Inhibition of KDR phosphorylation (unknown origin) expressed in human HUVEC at 0.001 to 1 uM incubated for 2 hrs by Western blot method; assay type: cell-based
Outline: as §1

[8] = Tmax in Beagle dog at 240 mg/kg, po dosed for 14 days by LC/MS/MS method; assay type: ADME, organism-based, Canis lupus familiaris; set-up: dose 240 mg/kg, route oral; details: in vivo
Outline: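 Beagle dogs (n = 6) given 240 mg/kg daily by oral gavage for 14 consecutive days. On days 1 and 14, blood taken predose and at 0.25–24 h post-dose. Plasma held at -20 °C, then quantified by validated LC/MS/MS. Tmax taken directly from the plasma concentration-time data.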

[9] = biological target: T2, Receptor tyrosine-protein kinase erbB-2 (Homo sapiens, UniProt P04626); details: BT-474, 0.001 to 1 uM
T2 sequence (P04626 whole entry): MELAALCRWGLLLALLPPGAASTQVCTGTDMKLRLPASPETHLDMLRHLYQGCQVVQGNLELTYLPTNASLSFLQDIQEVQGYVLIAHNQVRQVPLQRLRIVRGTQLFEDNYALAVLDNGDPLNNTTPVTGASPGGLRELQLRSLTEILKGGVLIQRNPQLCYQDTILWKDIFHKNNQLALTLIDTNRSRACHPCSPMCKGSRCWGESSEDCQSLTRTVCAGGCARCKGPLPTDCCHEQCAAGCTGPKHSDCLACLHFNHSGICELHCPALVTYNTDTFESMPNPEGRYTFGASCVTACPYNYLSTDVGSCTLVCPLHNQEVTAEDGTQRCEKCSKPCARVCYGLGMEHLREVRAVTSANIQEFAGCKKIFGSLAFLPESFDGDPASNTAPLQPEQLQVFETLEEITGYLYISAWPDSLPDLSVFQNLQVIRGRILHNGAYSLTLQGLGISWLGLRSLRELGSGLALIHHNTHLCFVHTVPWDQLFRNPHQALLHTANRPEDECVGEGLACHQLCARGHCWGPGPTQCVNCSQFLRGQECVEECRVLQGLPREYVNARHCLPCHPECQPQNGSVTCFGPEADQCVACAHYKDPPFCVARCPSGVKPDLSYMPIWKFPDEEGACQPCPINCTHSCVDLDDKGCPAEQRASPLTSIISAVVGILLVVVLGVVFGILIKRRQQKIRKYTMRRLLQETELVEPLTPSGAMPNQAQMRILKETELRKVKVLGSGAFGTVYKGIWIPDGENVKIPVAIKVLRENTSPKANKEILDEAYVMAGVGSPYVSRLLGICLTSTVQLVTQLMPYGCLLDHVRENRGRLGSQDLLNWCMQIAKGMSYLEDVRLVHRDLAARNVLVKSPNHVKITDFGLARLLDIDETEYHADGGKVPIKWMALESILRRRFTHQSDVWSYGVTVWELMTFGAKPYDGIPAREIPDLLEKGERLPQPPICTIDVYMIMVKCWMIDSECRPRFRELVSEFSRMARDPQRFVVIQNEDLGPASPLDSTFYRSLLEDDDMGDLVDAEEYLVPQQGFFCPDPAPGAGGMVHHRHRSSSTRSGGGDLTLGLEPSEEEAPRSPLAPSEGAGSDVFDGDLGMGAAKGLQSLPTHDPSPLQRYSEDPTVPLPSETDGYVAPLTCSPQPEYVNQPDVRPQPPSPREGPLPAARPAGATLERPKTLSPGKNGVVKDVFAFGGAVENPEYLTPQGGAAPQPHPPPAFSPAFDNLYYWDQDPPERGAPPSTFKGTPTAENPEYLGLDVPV

[10] = biological target: T3, Epidermal growth factor receptor (Homo sapiens, UniProt P00533); details: A-431, 0.001 to 1 uM
T3 sequence (P00533 whole entry): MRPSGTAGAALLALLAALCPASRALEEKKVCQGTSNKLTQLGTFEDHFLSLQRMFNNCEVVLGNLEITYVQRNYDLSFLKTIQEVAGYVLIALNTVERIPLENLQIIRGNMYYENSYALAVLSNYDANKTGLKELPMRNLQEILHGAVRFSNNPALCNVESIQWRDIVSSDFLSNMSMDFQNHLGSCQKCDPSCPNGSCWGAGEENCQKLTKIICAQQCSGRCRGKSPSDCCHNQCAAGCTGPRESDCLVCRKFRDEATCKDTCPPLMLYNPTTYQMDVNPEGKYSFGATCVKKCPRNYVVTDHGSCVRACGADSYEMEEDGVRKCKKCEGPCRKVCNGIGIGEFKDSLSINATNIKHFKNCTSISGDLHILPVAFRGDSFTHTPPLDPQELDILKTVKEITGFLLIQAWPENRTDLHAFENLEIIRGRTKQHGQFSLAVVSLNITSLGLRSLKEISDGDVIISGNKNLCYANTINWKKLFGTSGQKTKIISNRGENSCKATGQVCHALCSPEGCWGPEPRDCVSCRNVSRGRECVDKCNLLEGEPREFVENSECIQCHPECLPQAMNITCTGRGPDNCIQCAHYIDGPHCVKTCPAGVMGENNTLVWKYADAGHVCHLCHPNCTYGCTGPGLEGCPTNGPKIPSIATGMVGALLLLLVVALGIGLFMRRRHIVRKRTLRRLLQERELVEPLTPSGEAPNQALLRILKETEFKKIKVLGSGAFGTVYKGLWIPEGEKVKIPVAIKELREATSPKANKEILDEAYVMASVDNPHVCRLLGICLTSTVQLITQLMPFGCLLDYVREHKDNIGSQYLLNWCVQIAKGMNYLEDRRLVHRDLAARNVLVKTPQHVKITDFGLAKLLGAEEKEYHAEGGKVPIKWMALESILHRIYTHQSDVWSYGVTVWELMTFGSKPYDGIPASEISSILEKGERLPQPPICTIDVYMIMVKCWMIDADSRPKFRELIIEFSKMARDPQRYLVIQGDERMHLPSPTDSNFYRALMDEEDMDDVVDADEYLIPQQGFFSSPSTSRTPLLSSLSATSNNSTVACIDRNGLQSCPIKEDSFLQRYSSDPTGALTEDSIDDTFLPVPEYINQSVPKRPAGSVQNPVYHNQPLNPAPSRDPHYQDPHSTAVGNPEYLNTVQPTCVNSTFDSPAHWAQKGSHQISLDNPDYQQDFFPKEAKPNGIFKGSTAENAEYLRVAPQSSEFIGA

[11] = system: BT-474; test: Induction of apoptosis in human BT474 cells at 0.1 uM incubated for 12 hrs by propidium iodide staining based flow cytometry (reference value: 1%); assay type: functional
[12] = biological target: T1, Platelet-derived growth factor receptor beta; details: U-87MG ATCC, 0.001 to 1 uM
[13] = biological target: T2, Receptor tyrosine-protein kinase erbB-2; details: BT-474, 0.001 to 1 uM; remark: listed apart in the source
[14] = system: NCI-H460; test: cells; details: Homo sapiens, NCI-H460, 72 h
[15] = system: BT-474; test: Cytotoxicity against human BT474 cells assessed as inhibition of cell growth after 72 hrs by sulforhodamine B assay; assay type: functional, cell-based; details: BT-474, 72 h
Outline: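 Cells grown in RPMI-1640 with 5% FBS and plated at 5.0×10^4/ml. Next day exposed to 0.5–5000 ng/ml for 3 days. Survival read by sulforhodamine B staining. IC50 taken from growth curves; mean of at least three determinations.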

[16] = system: BT-474; test: Induction of cell cycle arrest in human BT474 cells assessed as accumulation at G2/M phase at 10 uM incubated for 12 hrs by propidium iodide staining based flow cytometry (reference value: 14%); assay type: functional
[17] = system: BT-474; test: Induction of apoptosis in human BT474 cells at 1 uM incubated for 12 hrs by propidium iodide staining based flow cytometry (reference value: 1%); assay type: functional
[18] = system: BT-474; test: Induction of cell cycle arrest in human BT474 cells assessed as accumulation at G1 phase at 0.01 uM incubated for 12 hrs by propidium iodide staining based flow cytometry (reference value: 67%); assay type: functional
[19] = cells; details: Homo sapiens, SK-OV-3, 72 h
[20] = cells; details: Homo sapiens, Calu-3, 72 h
[21] = system: BT-474; test: Induction of cell cycle arrest in human BT474 cells assessed as accumulation at G1 phase at 1 uM incubated for 12 hrs by propidium iodide staining based flow cytometry (reference value: 67%); assay type: functional
[22] = AUC (0 to 24 hrs) in Beagle dog at 240 mg/kg, po administered as single dose measured after 0.25 to 24 hrs post dose by LC/MS/MS method; assay type: ADME, organism-based, Canis lupus familiaris; set-up: time < 24 hr, dose 240 mg/kg, route oral; details: plasma
Outline: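 Single oral gavage of 240 mg/kg to beagle dogs (n = 6). Blood sampled at 0.25–24 h, kept on ice, centrifuged within 1 h (1000 × g, 4 °C, 15 min), plasma stored at −20 °C. Drug quantified by validated LC/MS/MS. AUC0–24 from non-compartmental analysis; Cmax and MRT taken directly from concentration–time data.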

[23] = Mean residence time in Beagle dog at 240 mg/kg, po dosed for 14 days by LC/MS/MS method; assay type: ADME, organism-based, Canis lupus familiaris; set-up: dose 240 mg/kg, route oral; details: in vivo
Outline: as §3

[24] = system: BT-474; test: Induction of cell cycle arrest in human BT474 cells assessed as accumulation at G2/M phase at 0.001 uM incubated for 12 hrs by propidium iodide staining based flow cytometry (reference value: 14%); assay type: functional
[25] = AUC (0 to infinity) in Beagle dog at 240 mg/kg, po dosed for 14 days by LC/MS/MS method; assay type: ADME, organism-based, Canis lupus familiaris; set-up: time infinity, dose 240 mg/kg, route oral; details: plasma
Outline: as §3

[26] = system: BT-474; test: Induction of cell cycle arrest in human BT474 cells assessed as accumulation at G1 phase at 0.1 uM incubated for 12 hrs by propidium iodide staining based flow cytometry (reference value: 67%); assay type: functional
[27] = biological target: T2, Receptor tyrosine-protein kinase erbB-2; test: Inhibition of HER2 (unknown origin) assessed as reduction in autophosphorylation by ELISA method
Outline: as §2

[28] = biological target: T3, Epidermal growth factor receptor; details: A-431, 0.001 to 10 uM
[29] = system: BT-474; test: Induction of cell cycle arrest in human BT474 cells assessed as accumulation at G1 phase at 0.001 uM incubated for 12 hrs by propidium iodide staining based flow cytometry (reference value: 67%); assay type: functional

SMILES: CN(C)[C@H](CS(C)(=O)=O)c1ccc(-c2ccc3ncnc(Nc4ccc(OCc5cccc(F)c5)c(Cl)c4)c3c2)o1
- pIC50 [1]: 4.02
- inhibition [2]: inactive
- Activity [3]: 1%
- Activity [4]: 1%
- pIC50 [5]: < 3.70
- half-life [6]: 4.8 h
- inhibition [7]: inactive
- Tmax [8]: 4.5 h
- inhibition [9]: Dose-dependent effect
- inhibition [10]: Dose-dependent effect
- Activity [11]: 4%
- inhibition [12]: inactive
- inhibition [13]: Dose-dependent effect
- pIC50 [14]: < 4.00
- pIC50 [15]: 7.54
- Activity [16]: 12%
- Activity [17]: 5%
- Activity [18]: 77%
- pIC50 [19]: 6.36
- pIC50 [20]: 6.64
- Activity [21]: 82%
- AUC(0-t) at 24 h [22]: 29800 ng·h/mL
- MRT [23]: 6.6 h
- Activity [24]: 14%
- AUC(0-inf) [25]: 30600 ng·h/mL
- Activity [26]: 84%
- pIC50 [27]: 9.30
- inhibition [28]: Dose-dependent effect
- Activity [29]: 70%
